Key:
[1] = test system: LOX IMVI; test: Cytotoxicity against human LOXIMVI cells after 48 hrs by SRB assay; format: functional
Method in brief: (§1)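 NCI 60-cell-line screen. Cells preincubated 24 h at 37 °C, 5% CO2; time-zero plates TCA-fixed. Compounds dissolved in DMSO and tested at five concentrations (100, 10, 1.0, 0.1, 0.01 µM) for 48 h continuous exposure. Adherent cells fixed with cold TCA (10% final), then SRB stained; absorbance at 515 nm. GI50, TGI and LC50 calculated from growth relative to time-zero and untreated controls.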

[2] = test system: SN12C; test: Cytotoxicity against human SN12C cells after 48 hrs by SRB assay; format: functional; method in brief: as §1
[3] = test system: HT-29; test: Cytotoxicity against human HT-29 cells after 48 hrs by SRB assay; format: functional; conditions: HT-29, 48 h; method in brief: as §1
[4] = test system: SW-620; test: Cytotoxicity against human SW620 cells after 48 hrs by SRB assay; format: functional; conditions: SW-620, 48 h
Method in brief: (§2)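 NCI 60-cell screen. Cells grew 24 h (37 °C, 5% CO2) before compound was added. Compounds were in DMSO and diluted in medium with gentamicin, then tested at five levels (100, 10, 1.0, 0.1, 0.01 µM) with 48 h continuous exposure. Adherent cells were fixed with TCA (10% final) and stained with 0.4% SRB, absorbance read at 515 nm. A time-zero plate was included. LC50 is the concentration giving 50% loss of protein relative to time zero.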

[5] = test system: SNB-19; test: Cytotoxicity against human SNB19 cells after 48 hrs by SRB assay; format: functional; conditions: SNB-19, 48 h; method in brief: as §2
[6] = test system: HOP-62; test: Cytotoxicity against human HOP62 cells after 48 hrs by SRB assay; format: functional; conditions: HOP-62, 48 h; method in brief: as §1
[7] = test system: HCC 2998; test: Cytotoxicity against human HCC2998 cells after 48 hrs by SRB assay; format: functional; conditions: HCC 2998, 48 h; method in brief: as §1
[8] = test system: KM12; test: Cytotoxicity against human KM12 cells after 48 hrs by SRB assay; format: functional; conditions: KM12, 48 h; method in brief: as §1
[9] = test system: T47D; test: Cytotoxicity against human T47D cells after 48 hrs by SRB assay; format: functional; method in brief: as §2
[10] = test system: UACC-62; test: Cytotoxicity against human UACC62 cells after 48 hrs by SRB assay; format: functional; conditions: UACC-62, 48 h; for CC50: read-out: LC50 (the source's name); method in brief: as §2
[11] = test system: HOP-92; test: Cytotoxicity against human HOP92 cells after 48 hrs by SRB assay; format: functional; conditions: HOP-92, 48 h; method in brief: as §1
[12] = test system: SK-MEL-28; test: Cytotoxicity against human SK-MEL-28 cells after 48 hrs by SRB assay; format: functional; conditions: SK-MEL-28, 48 h; for CC50: read-out: LC50 (the source's name); method in brief: as §1
[13] = test system: CAKI-1; test: Cytotoxicity against human Caki1 cells after 48 hrs by SRB assay; format: functional; conditions: CAKI-1, 48 h; method in brief: as §1
[14] = test system: NCI-H226; test: Cytotoxicity against human NCI-H226 cells after 48 hrs by SRB assay; format: functional; conditions: NCI-H226, 48 h; method in brief: as §1
[15] = test system: SK-MEL-2; test: Cytotoxicity against human SK-MEL-2 cells after 48 hrs by SRB assay; format: functional; conditions: SK-MEL-2, 48 h; method in brief: as §1
[16] = test system: OVCAR-8; test: Cytotoxicity against human OVCAR8 cells after 48 hrs by SRB assay; format: functional; conditions: OVCAR-8, 48 h; method in brief: as §1
[17] = test system: SF-268; test: Cytotoxicity against human SF268 cells after 48 hrs by SRB assay; format: functional; conditions: SF-268, 48 h; method in brief: as §1
[18] = test system: NCI-H322M; test: Cytotoxicity against human NCI-H322M cells after 48 hrs by SRB assay; format: functional; method in brief: as §1
[19] = test system: A549; test: Cytotoxicity against human A549/ATCC cells after 48 hrs by SRB assay; format: functional; conditions: A549, 48 h; for CC50: read-out: LC50 (the source's name); method in brief: as §1
[20] = test system: UACC-257; test: Cytotoxicity against human UACC257 cells after 48 hrs by SRB assay; format: functional; conditions: UACC-257, 48 h; method in brief: as §2
[21] = Cytotoxicity against human EKVX cells after 48 hrs by SRB assay; format: functional; method in brief: as §1
[22] = test system: COLO 205; test: Cytotoxicity against human COLO205 cells after 48 hrs by SRB assay; format: functional; conditions: COLO 205, 48 h; method in brief: as §1
[23] = test system: RXF 393; test: Cytotoxicity against human RXF393 cells after 48 hrs by SRB assay; format: functional; conditions: RXF 393, 48 h; method in brief: as §1
[24] = test system: IGROV-1; test: Cytotoxicity against human IGROV1 cells after 48 hrs by SRB assay; format: functional; conditions: IGROV-1, 48 h; method in brief: as §1
[25] = Toxicity in RBC (unknown origin) assessed as hemolysis after 48 hrs at 20 to 80 ug/ml by spectrophotometry; format: cell-based, Erythrocyte; conditions: red blood cells (RBC); read-out: Activity
Method in brief: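 Red blood cells at 5% hematocrit in RPMI 1640 exposed to 20, 40 and 80 µg/mL for 48 h at 37 °C; free hemoglobin read spectrophotometrically at 542 nm.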

[26] = test system: RPMI-8226; test: Cytotoxicity against human RPMI8226 cells after 48 hrs by SRB assay; format: functional; conditions: RPMI-8226, 48 h; method in brief: as §1
[27] = test system: K562; test: Cytotoxicity against human K562 cells after 48 hrs by SRB assay; format: functional; conditions: K562, 48 h; method in brief: as §1

O=CN1N=C(c2ccc(Nc3ccnc4cc(Cl)ccc34)cc2)CC1c1ccc(Cl)cc1 (configuration not stated)
GI50 [1]: 0.6 µM
LC50 [1]: > 100 µM
GI50 [2]: 0.98 µM
LC50 (50% net cell kill relative to time zero) [2]: > 100 µM
GI50 [3]: 0.41 µM
LC50 [3]: > 100 µM
GI50 [4]: 0.48 µM
LC50 [4]: > 100 µM
GI50 [5]: 1.92 µM
LC50 [5]: > 100 µM
GI50 [6]: 0.86 µM
LC50 (50% lethal concentration) [6]: > 100 µM
GI50 [7]: 1.61 µM
LC50 [7]: > 100 µM
GI50 [8]: 0.54 µM
LC50 (concentration killing 50% of cells) [8]: > 100 µM
GI50 [9]: 1.56 µM
LC50 (concentration giving 50% cell kill relative to time zero) [9]: > 100 µM
GI50 [10]: 0.57 µM
CC50 [10]: > 100 µM
GI50 [11]: > 100 µM
LC50 (concentration killing 50% of cells) [11]: > 100 µM
GI50 [12]: 0.76 µM
CC50 [12]: > 100 µM
GI50 [13]: 0.41 µM
LC50 [13]: > 100 µM
GI50 [14]: 4.66 µM
LC50 (50% lethal concentration) [14]: > 100 µM
GI50 [15]: 7.86 µM
LC50 [15]: > 100 µM
GI50 [16]: 3.22 µM
LC50 (50% net cell kill) [16]: > 100 µM
GI50 [17]: 0.85 µM
LC50 [17]: > 100 µM
GI50 [18]: > 100 µM
LC50 (50% lethal concentration) [18]: > 100 µM
GI50 [19]: 0.99 µM
CC50 [19]: > 100 µM
GI50 [20]: > 100 µM
LC50 [20]: > 100 µM
LC50 [21]: > 100 µM
GI50 [22]: 2.4 µM
LC50 [22]: > 100 µM
GI50 [23]: 1.88 µM
LC50 (concentration killing 50% of cells) [23]: > 100 µM
GI50 [24]: 5.01 µM
LC50 (concentration killing 50% of cells relative to time zero) [24]: > 100 µM

O=CN1N=C(c2ccc(Nc3ccnc4cc(Cl)ccc34)cc2)CC1c1ccccc1 (configuration not stated)
GI50 [1]: 1.61 µM
LC50 [1]: 6.88 µM
GI50 [2]: 3.8 µM
LC50 (50% net cell kill relative to time zero) [2]: > 100 µM
GI50 [3]: 3.21 µM
LC50 [3]: > 100 µM
GI50 [4]: 2.73 µM
LC50 [4]: 68.7 µM
GI50 [5]: 5.13 µM
LC50 [5]: > 100 µM
GI50 [6]: 5.26 µM
LC50 (50% lethal concentration) [6]: > 100 µM
GI50 [7]: 3.5 µM
LC50 [7]: > 100 µM
GI50 [8]: 3.41 µM
LC50 (concentration killing 50% of cells) [8]: > 100 µM
hemolysis at 48 h [25]: 3.8%
GI50 [9]: 2.18 µM
LC50 (concentration giving 50% cell kill relative to time zero) [9]: > 100 µM
GI50 [10]: 1.55 µM
CC50 [10]: 17.4 µM
GI50 [11]: 4.28 µM
LC50 (concentration killing 50% of cells) [11]: > 100 µM
GI50 [12]: 8.35 µM
CC50 [12]: > 100 µM
GI50 [13]: 3.82 µM
LC50 [13]: > 100 µM
GI50 [14]: 5.22 µM
LC50 (50% lethal concentration) [14]: > 100 µM
GI50 [16]: 4.53 µM
LC50 (50% net cell kill) [16]: > 100 µM
GI50 [17]: 3.96 µM
LC50 [17]: > 100 µM
GI50 [19]: 4.05 µM
CC50 [19]: > 100 µM
GI50 [20]: 10.1 µM
LC50 [20]: > 100 µM
GI50 [21]: 4.94 µM
LC50 [21]: > 100 µM
GI50 [22]: 2.21 µM
LC50 [22]: > 100 µM
GI50 [23]: 2.2 µM
LC50 (concentration killing 50% of cells) [23]: > 100 µM
GI50 [24]: 9.36 µM
LC50 (concentration killing 50% of cells relative to time zero) [24]: > 100 µM
GI50 [26]: 2.55 µM
LC50 (concentration killing 50% of cells) [26]: > 100 µM

COc1cccc2c1C(=O)c1c(O)c3c(c(O)c1C2=O)C[C@@](O)(C(=O)CO)C[C@@H]3O[C@H]1C[C@H](N)[C@H](O)[C@H](C)O1 [DOXORUBICIN]
GI50 [1]: 0.07 µM
GI50 [2]: 0.07 µM
GI50 [3]: 0.12 µM
GI50 [4]: 0.09 µM
GI50 [5]: 0.04 µM
GI50 [6]: 0.07 µM
GI50 [7]: 0.26 µM
GI50 [8]: 0.27 µM
GI50 [9]: 0.06 µM
GI50 [10]: 0.12 µM
CC50 [10]: 0.74 µM
GI50 [11]: 0.1 µM
GI50 [12]: 0.21 µM
CC50 [12]: 15.9 µM
GI50 [13]: 0.95 µM
GI50 [14]: 0.05 µM
GI50 [27]: 0.19 µM
GI50 [16]: 0.1 µM
GI50 [17]: 0.1 µM
GI50 [18]: 0.54 µM
GI50 [19]: 0.06 µM
CC50 [19]: 100 µM
GI50 [20]: 0.14 µM
GI50 [21]: 0.41 µM
GI50 [22]: 0.18 µM
GI50 [23]: 0.1 µM
GI50 [24]: 0.17 µM
GI50 [26]: 0.08 µM
